Source: PubChem (NMMLSC)
GSH fluor: compound fluoresces at 488/530 nm on GSH beads. GSH beads flow cytometry, compound fluorescence 488/530 nm; active compounds read high. fluorescence (KMESF) at 10 µM. 190,000 tested, 0.25% active. AID 1776; in the data active = fluorescence above about 89;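 also: glutathione beads carrying GST-tagged Bcl family fusion proteins plus one bare bead set; values are compound well signal with DMSO vehicle wells as background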
Avidin fluor: avidin bead compound fluorescence profile; Avidin beads, compound fluorescence 488/530 nm, flow cytometry; active compounds read high; fluorescence (KMESF) at 10 µM; 220,000 tested, 0.38% active; AID 1775; in the data active = fluorescence above about 47
Arr AP2 block: human beta-arrestin and AP2 interaction inhibition. AID 504490. 340,000 tested, 0.31% active. FITC-arrestin peptide / GST-AP2 beads, flow cytometry; AP2 beta2 appendage carries R879A mutation. inhibition, % at 10 µM;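 active = inhibition above a set limit, near 3 SD of compounds lacking own fluorescence, cut at about 54% in these data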;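 also: plate controls were DMSO wells for no effect and 5 µM unlabelled arrestin peptide for full effect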
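Test system: GST-tagged AP2 beta2-adaptin appendage (R879A) on 4 µm glutathione beads; also added: fluorescein-tagged arrestin peptide at 50 nM final; timing: 12 min plus 1 h, RT; signal: flow cytometry, FL1 (488/535 nm); read-out: percent drop in bead-associated FITC signal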
Pemphigus Ab inh: human desmoglein-3 autoantibody binding inhibition. P32926. DSG3-coupled beads, scFv-anti-DSG3-GFP binding, flow cytometry; active compounds read low. binding (percent of control), % at 10 µM. 310,000 tested, 0.48% active. AID 588358;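 active = binding more than 3 SD below its plate's average and above zero; inconclusive = below that plate limit but binding exactly zero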;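 also: hits lower antibody fragment binding to DSG3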
Target sequence (P32926 whole entry, looked up, the tested form may be a part): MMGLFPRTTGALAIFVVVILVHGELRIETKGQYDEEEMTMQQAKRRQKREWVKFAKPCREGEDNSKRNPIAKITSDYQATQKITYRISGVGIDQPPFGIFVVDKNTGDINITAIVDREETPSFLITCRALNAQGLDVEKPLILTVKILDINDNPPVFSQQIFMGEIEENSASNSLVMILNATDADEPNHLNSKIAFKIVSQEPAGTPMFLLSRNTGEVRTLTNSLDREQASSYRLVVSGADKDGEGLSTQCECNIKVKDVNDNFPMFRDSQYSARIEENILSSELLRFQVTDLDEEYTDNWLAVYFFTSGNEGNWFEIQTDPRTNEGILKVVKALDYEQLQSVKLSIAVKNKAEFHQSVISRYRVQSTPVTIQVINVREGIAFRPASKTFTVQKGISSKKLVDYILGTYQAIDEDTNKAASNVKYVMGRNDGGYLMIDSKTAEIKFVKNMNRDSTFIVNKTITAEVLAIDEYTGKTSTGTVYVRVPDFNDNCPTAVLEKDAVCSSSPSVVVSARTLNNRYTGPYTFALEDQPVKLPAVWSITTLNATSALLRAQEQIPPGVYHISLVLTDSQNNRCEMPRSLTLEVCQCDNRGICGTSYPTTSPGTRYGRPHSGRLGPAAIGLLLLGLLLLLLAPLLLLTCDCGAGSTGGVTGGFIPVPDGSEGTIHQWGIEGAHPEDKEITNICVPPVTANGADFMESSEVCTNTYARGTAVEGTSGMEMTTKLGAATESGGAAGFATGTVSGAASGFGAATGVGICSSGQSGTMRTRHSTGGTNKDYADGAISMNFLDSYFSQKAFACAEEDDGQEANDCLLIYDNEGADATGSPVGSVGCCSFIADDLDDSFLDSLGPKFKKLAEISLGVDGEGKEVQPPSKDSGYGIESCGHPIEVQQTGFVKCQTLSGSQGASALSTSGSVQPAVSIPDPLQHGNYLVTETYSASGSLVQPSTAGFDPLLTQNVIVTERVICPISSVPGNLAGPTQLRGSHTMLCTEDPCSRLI
Arr AP2 CP1: inhibitors of human beta-arrestin and AP2 interaction; shares compounds with Arr AP2 block; GST-AP2 beads, FITC arrestin peptide binding, flow cytometry; GST-fused beta2-adaptin appendage, R879A mutant; inhibition, % at 10 µM; 1,300 tested, 2% active; AID 504908;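 active = inhibition above a set limit, roughly 3 SD of non-fluorescent compound noise, cut at about 38% in these data; inactive = inhibition at or below that limit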;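 also: loss of bead fluorescence from 50 nM FITC arrestin peptide bound to appendage; 0% = negative control wells and 100% = excess unlabelled arrestin peptide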
GST-FITC bead: GST-GSH bead binding interference, counter-screen; shares compounds with Arr AP2 block; inhibition, % at 10 µM; 1,300 tested, 2% active; GST-fluorescein binding to GSH beads, fluorescence;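 active = inhibition above 50%, about 3 SD of the inhibition seen with non-fluorescent compounds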;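 also: fluorescein maleimide labelled GST captured on 4 micron glutathione beads; higher means more loss of bead fluorescence from quenching or blocked binding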
Numbers without * were called inactive; u = inconclusive; x = no result shown. Shown are actives, neighbours in structure and some others; about 1.1% of the full set was active somewhere.

SMILES | GSH fluor | Avidin fluor | Arr AP2 block | Pemphigus Ab inh | Arr AP2 CP1 | GST-FITC bead
Cc1ccc(NS(=O)(=O)c2cccc(C(=O)N3CCCC(C)C3)c2)cc1 (stereo not given) | x | x | 58* | 92 | 24 | 4
Cc1cc(OC(=O)c2cccc([N+](=O)[O-])c2)c(C)cc1CN1CCOCC1 | x | x | 23 | 110 | x | x
CCn1ccnc1CNC(=O)C1CCC(=O)N(Cc2ccccc2F)C1 (stereo not given) | x | x | 54* | x | -9 | 3
CCn1c(=O)n(CC)c2cc(N3CCCC3)c(NC(=O)c3cccc(OC)c3)cc21 | x | x | 4 | 105 | 2 | 5
O=C(CCC(=O)N1CCN(S(=O)(=O)c2ccc(Cl)cc2)CC1)NCc1ccccc1 | 4 | 12 | 58* | 103 | 10 | -1
CC1CCCC(NC(=O)CN2CCN(S(=O)(=O)c3ccc(Br)s3)CC2)C1C (stereo not given) | x | x | 64* | 99 | -12 | -8
CC(C)CSc1nc2ccccc2n1CC(=O)O | 16 | 12 | 55* | 94 | -2 | 3
O=c1[nH]c(C2CCCN(S(=O)(=O)c3ccccc3Cl)C2)nc2c1nnn2Cc1ccc2c(c1)OCCO2 (stereo not given) | x | x | -4 | 77* | x | x
CCN1C(c2ccccc2)=C(c2ccccc2)S/C1=C/C=C1\SC(=S)N(C)C1=O | 8 | 18 | 57* | x | -4 | 14
C=CCn1c(SCC(=O)Nc2c(C)n(C)n(-c3ccccc3)c2=O)nnc1-c1cccnc1 | x | x | 13 | 114 | x | x
COc1cccc(Cn2nnc(C(=O)Nc3ccc(C)cc3)c2N)c1 | 13 | 7 | -2 | 102 | x | x
Cc1ccccc1CNC(=O)C1CCN(c2nnc(N3CCCC3=O)s2)CC1 | x | x | 8 | 101 | x | x
CCCCCCOc1ccc(N2C(=O)CC(N3CCN(CCN=CC4=C(O)CC(C)(C)CC4=O)CC3)C2=O)cc1 (stereo not given) | 16 | 13 | 9 | 98 | x | x
Cn1c(SCc2cccc(Br)c2)nnc1-c1ccccn1 | x | 6 | -14 | 110 | x | x
CC(C)(C)[C@H]1C=C(C(=O)N2CCOCC2)O[C@@H](OCCCCO)C1 | 17 | 6 | 54* | 98 | -7 | -2
Cc1ccc(-c2c(C(=O)N/N=C/c3cccs3)nnn2-c2nonc2N)cc1 | x | x | 28 | 89 | x | x
COCC(=O)Nc1nc2n(n1)C(c1ccc(Cl)cc1)CC(c1ccc(OC)cc1)N2 (stereo not given) | 56 | 7 | 80* | 100 | 2 | -3
O=c1oc(-c2ccccc2)nc2sc3c(c12)CCC3 | 21 | 5 | 9 | 87 | x | x
CCOc1ncccc1C(=O)Nc1ccc(OC)c(S(=O)(=O)N2CCOCC2)c1 | x | x | 0 | 100 | 1 | 3
O=C(NC1=NCCS1)c1ccc(Cl)c(S(=O)(=O)N2CCOCC2)c1 | 74 | 14 | 57* | 107 | -1 | -13
O=C(CSc1nc2ncccc2[nH]1)Nc1ccccc1-c1ccccc1 | x | x | 38 | x | x | x
CCc1ccc(NC(=O)Nc2ccon2)cc1 | x | x | 4 | 107 | x | x
O=[N+]([O-])c1ccc(/C=C/c2ccc3cccc(O)c3n2)cc1 | x | x | 57* | 93 | -8 | -5
CN(CC(=O)Nc1ccc(Cl)c(C(F)(F)F)c1)C(=O)C1(c2ccccc2)CC1 | x | x | 2 | 114 | x | x
CC(=O)c1ccc(S(=O)(=O)N2CCN(C(=O)CN3C(=O)NC4(CCCC4)C3=O)CC2)cc1 | x | x | -5 | 98 | x | x
SMILES | GSH fluor | Avidin fluor | Arr AP2 block | Pemphigus Ab inh | Arr AP2 CP1 | GST-FITC bead
COC(=O)CSc1nc(SCc2ccc(C)cc2)nc2c1CCCC2 | 28 | 3 | 99* | 102 | -7 | 6
Cc1ccc(N/N=C(\C#N)C(N)=S)c(C)c1 | 24 | 8 | 57* | 96 | -1 | -1
CN(CC(=O)NCCCN1CCOCC1)S(=O)(=O)c1cc(Cl)ccc1Cl | x | x | 64* | 113 | 9 | -2
Cc1c(Cl)cccc1NC(=O)Nc1cnccn1 | x | x | -1 | 110 | -6 | 3
CC(C)C1N=C2c3ccccc3N=C(SCC(=O)NCCc3ccc(S(N)(=O)=O)cc3)N2C1=O (stereo not given) | 27 | 11 | 12 | 103 | x | x
CN(CCCNC(=O)C1CCC(=O)N1Cc1ccccc1Cl)c1ccccc1 (stereo not given) | 13 | 35 | 6 | 102 | x | x
CCOC(=O)COc1nc(-c2ccccc2)cc(-c2ccco2)c1C#N | x | 26 | 15 | x | x | x
Cc1ccc(S(=O)(=O)N2CCC(C(=O)N3CCC3)CC2)cc1 | x | x | 54* | 103 | 5 | -3
CC1(C)CC(=O)C(N=Nc2cccc(S(=O)(=O)N3CCOCC3)c2)=C(O)C1 | x | 6 | 8 | 101 | x | x
COc1ccccc1NS(=O)(=O)c1cccc(C(=O)N2CCCCCC2)c1 | x | x | 55* | 92 | -4 | -7
O=C(CCNC(=O)c1ccc(Cl)cc1)NCCC1=CCCCC1 | x | x | 64* | 109 | -10 | -4
COc1cccc(CN2CC(C(=O)NCCCc3ccncc3)CCC2=O)c1 (stereo not given) | x | x | -9 | 102 | x | x
CC1=NN(C(=O)CCc2ccc3c(c2)OCO3)C(O)(C(F)(F)F)C1 (stereo not given) | 18 | 9 | -8 | 86 | x | x
N=c1c(S(=O)(=O)c2ccc(Cl)cc2)cc2c(=O)n3ccccc3nc2n1C1CCCCC1 | x | x | -9 | 96 | x | x
Cc1ccc(S(=O)(=O)NCC(=O)N(CC(=O)NCc2ccccc2)CC2CCCO2)cc1 (stereo not given) | 38 | 10 | 5 | x | x | x
CCOC(=O)c1c(-c2ccc3ccccc3c2)csc1NC(=O)CCCC(=O)O | x | x | 7 | 98 | x | x
O=C(Nc1ccc(Br)cc1)Nc1cnccn1 | x | x | 15 | 119 | -5 | x
O=c1[nH]c2ccc(NC(=S)Nc3ccc(Cl)cc3Cl)cc2[nH]1 | 4 | 9 | 4 | 98 | x | x
CCOC(=O)C1=C(COC(=O)Cc2ccc(Br)cc2)NC(=O)NC1C (stereo not given) | x | x | 3 | 110 | 12 | -5
